The target of data set [1] is T1, Vasopressin V2 receptor (Homo sapiens, UniProt P30518). Briefly: Binding affinity measured by inhibition of 3[H] AVP binding to cloned human vasopressin V2 receptor. The essentials:
(§1)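 Radioligand binding: inhibition of [3H]AVP binding to cloned human V1a or V2 receptors; IC50 in nM.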

For data set [2], the target named is T1, Vasopressin V2 receptor. Briefly: Evaluated for accumulation of cAMP in transfected HEK293 cells expressing human vasopressin V2 receptor. Format: functional, cell-based. The essentials: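 Functional V2 assay: cAMP accumulation measured in transfected HEK-293 cells expressing human V2 receptor; IC50 in nM.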
Data set [3] has as its target T2, Vasopressin V1a receptor (Homo sapiens, UniProt P37288). Briefly: Binding affinity measured by inhibition of 3[H] AVP binding to cloned human vasopressin V1a receptor. The essentials:
as §1

In data set [4] the target is T2, Vasopressin V1a receptor. Briefly: Evaluated for intracellular calcium mobilization in HEK293 cells transfected to express human vasopressin V1a receptor. Format: functional, cell-based. In outline:
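Functional V1a assay: intracellular calcium mobilization measured in HEK-293 cells transfected to express human V1a receptor; IC50 in nM.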
In general terms: Calcium flux is commonly read through the fluorescence of an indicator in the cells.

Data set [5] in a line: Half-life determined by human liver microsome stability assay at a concentration of 5 uM. Format: ADME. The settings on record: liver microsomes. (In general: Microsomes from liver hold many membrane-bound enzymes, among them those of drug oxidation.)
Data set [6] can be described thus: Apparent volume of distribution when 3 mg/Kg dose was administered intravenously. Format: ADME, organism-based. The settings on record: rat, in vivo, iv, read-out: Volume distribution. In outline:
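Rats given a single intravenous dose of 3 mg/kg. Apparent volume of distribution reported in […].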

Data set [7] in a line: Maximum plasma concentration was evaluated in rats at an intravenous dose of 3 mg/kg. The settings on record: rat. Format: ADME, organism-based. Details: dose 3 mg/kg, route intravenous.
A short description of data set [8]: Maximum plasma concentration was evaluated in rats at an oral dose of 30 mg/kg. In kind it is ADME, organism-based. Further details: dose 30 mg/kg, route oral. The conditions noted are these: rat. In outline: (§2)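 Rats given a single oral dose of 30 mg/kg. Cmax, Tmax, terminal half-life and absolute oral bioavailability determined.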
Data set [9] can be described thus: Bioavailability was evaluated in rats at an oral dose of 30 mg/kg. Format: ADME, organism-based. The conditions noted are these: rat, in vivo. The essentials:
as §2

A short description of data set [10]: Half-life was evaluated in rats at an intravenous dose of 3 mg/kg. Format: ADME, organism-based. Details: dose 3 mg/kg, route intravenous. The conditions noted are these: rat, in vivo.
Data set [11] in a line: Area under the curve was evaluated at an intravenous dose of 3 mg/kg. The settings on record: rat, in vivo. Further details: dose 3 mg/kg, route intravenous. Format: ADME, organism-based.
Data set [12] can be described thus: Area under the curve was evaluated at an oral dose of 30 mg/kg. In kind it is ADME, organism-based. Details: dose 30 mg/kg, route oral. The conditions noted are these: rat, in vivo.
Data set [13] is described as follows: Partition coefficient (logP). In kind it is physicochemical. The conditions noted are these: octanol/water.
A short description of data set [14]: Solubility measured at pH 2. The settings on record: buffer. Format: physicochemical.
A short description of data set [15]: Solubility measured at pH 7.4. Format: physicochemical. The conditions noted are these: buffer.
The target of data set [16] is T3, Vasopressin V1a receptor (Rattus norvegicus, UniProt P30560). Briefly: Evaluated for binding affinity towards vasopressin receptor V1a in rat. In outline: (§3)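 Binding IC50 measured in cells transfected with rat V1a or rat V2 receptors.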
T3 sequence (P30560 whole entry): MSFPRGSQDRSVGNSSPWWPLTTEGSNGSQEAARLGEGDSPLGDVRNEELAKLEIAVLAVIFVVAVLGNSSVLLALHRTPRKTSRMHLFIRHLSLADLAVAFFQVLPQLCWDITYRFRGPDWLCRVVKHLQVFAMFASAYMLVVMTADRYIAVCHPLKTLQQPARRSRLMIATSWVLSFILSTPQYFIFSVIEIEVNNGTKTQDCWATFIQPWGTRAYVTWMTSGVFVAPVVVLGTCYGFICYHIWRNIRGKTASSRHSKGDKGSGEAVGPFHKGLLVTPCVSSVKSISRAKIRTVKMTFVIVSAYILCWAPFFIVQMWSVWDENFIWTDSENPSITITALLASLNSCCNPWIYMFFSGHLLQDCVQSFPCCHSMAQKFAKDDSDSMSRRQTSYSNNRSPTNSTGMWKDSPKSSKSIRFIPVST
The nature of data set [17]: Time to reach maximum plasma concentration was evaluated at an oral dose of 30 mg/kg. Format: ADME, organism-based. Details: dose 30 mg/kg, route oral. The settings on record: rat. The essentials:
as §2

In data set [18] the target is Vasopressin V2 receptor (Rattus norvegicus, UniProt Q00788). Briefly: Evaluated for binding affinity towards vasopressin V2 receptor in rat. The essentials:
as §3

The nature of data set [19]: Half-life was evaluated in rats at an oral dose of 30 mg/kg. The settings on record: rat, in vivo. Further details: dose 30 mg/kg, route oral. In kind it is ADME, organism-based. The essentials:
as §2

For data set [20], the target named is T3, Vasopressin V1a receptor. Briefly: Evaluated for binding affinity towards vasopressin V1a receptor in rat. The essentials:
as §3

In data set [21] the target is T2, Vasopressin V1a receptor. Briefly: Binding affinity measured by inhibition of 3[H] AVP binding to cloned human vasopressin V1a receptor (Compound 7o). The essentials: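 Displacement of [3H]AVP from cloned human V1a receptor; IC50 from inhibition of radioligand binding.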
Data set [22] concerns the target T2, Vasopressin V1a receptor. Briefly: Evaluated for intracellular calcium mobilization in HEK- 293 cells transfected to express human vasopressin V1a receptor (Compound 7o). Format: functional, cell-based, HEK293. In outline:
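Antagonism measured as inhibition of intracellular calcium mobilization in HEK-293 cells transfected with human V1a receptor; IC50 reported.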

Converted amounts (≈) assume the structure as drawn. Bounds are passed on as bounds.

T1 sequence (P30518 whole entry): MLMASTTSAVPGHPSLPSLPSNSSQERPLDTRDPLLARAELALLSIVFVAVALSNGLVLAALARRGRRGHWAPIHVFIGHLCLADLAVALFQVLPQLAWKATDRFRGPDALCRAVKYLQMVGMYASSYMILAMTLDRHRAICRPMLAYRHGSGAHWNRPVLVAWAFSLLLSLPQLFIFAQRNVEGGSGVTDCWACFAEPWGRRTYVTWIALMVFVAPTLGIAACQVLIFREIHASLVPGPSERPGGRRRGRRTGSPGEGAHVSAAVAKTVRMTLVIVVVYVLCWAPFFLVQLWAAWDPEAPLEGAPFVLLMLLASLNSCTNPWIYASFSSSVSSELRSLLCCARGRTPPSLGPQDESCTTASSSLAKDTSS
T2 sequence (P37288 whole entry): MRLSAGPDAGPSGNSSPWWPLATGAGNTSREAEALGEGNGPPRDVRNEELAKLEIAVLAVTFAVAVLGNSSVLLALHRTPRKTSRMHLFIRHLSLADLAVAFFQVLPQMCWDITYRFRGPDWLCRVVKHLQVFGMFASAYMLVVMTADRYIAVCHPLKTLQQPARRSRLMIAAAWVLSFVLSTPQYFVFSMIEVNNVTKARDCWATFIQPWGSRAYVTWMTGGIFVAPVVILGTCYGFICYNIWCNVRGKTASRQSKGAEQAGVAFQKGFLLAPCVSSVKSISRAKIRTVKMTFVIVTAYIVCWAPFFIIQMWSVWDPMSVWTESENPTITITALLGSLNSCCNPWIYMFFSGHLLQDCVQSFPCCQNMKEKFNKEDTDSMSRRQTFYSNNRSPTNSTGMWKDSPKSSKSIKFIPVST
Sequence of Vasopressin V2 receptor (Rattus norvegicus, UniProt Q00788) (Q00788 whole entry): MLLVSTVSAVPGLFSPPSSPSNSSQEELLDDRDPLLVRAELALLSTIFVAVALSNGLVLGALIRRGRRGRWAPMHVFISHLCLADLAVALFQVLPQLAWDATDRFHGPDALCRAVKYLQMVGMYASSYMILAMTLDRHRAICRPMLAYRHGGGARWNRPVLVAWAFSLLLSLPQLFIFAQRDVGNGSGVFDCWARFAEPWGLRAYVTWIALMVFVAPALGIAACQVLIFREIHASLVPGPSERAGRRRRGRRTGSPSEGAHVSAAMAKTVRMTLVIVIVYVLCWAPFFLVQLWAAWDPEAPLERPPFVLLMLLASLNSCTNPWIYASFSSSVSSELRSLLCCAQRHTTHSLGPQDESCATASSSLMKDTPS

Usually IC50 stands for the concentration at which inhibition is half-maximal. With `COC(=O)CNC(=O)C1=CC2(CC1)CCN(C(=O)c1ccc(NC(=O)c3cc(F)ccc3C)cc1)c1ccccc1C2` (stereo not drawn), the IC50 was 10 nM on Vasopressin V2 receptor [1], 440 nM against Vasopressin V2 receptor [2], 7 nM at Vasopressin V1a receptor [3] and 135 nM at Vasopressin V1a receptor [4].
`O=C(NCCO)C1=CC2(CC1)CCN(C(=O)c1ccc(NC(=O)c3ccccc3-c3ccccc3)cc1)c1ccccc1C2` (stereo not drawn) came in with an IC50 on Vasopressin V2 receptor [2] of 170 nM.
Still for that read-out and setting: for `CN(C)CCNC(=O)C1=CC2(CC1)CCN(C(=O)c1ccc(NC(=O)c3ccccc3-c3ccccc3)cc1)c1ccccc1C2` (stereo not drawn) the value was 100 nM.
Turning to `CN(C)CCNC(=O)C1=CC2(CC1)CCN(C(=O)c1ccc(NC(=O)c3ccccc3F)cc1)c1ccccc1C2` (stereo not drawn), the half-inhibitory concentration (IC50) at Vasopressin V2 receptor [1] and at Vasopressin V2 receptor [2] was greater than 1000 nM each time.
As a reminder, the half-life is how long it takes for the measured level to halve. Low values mean rapid decline, high ones slow decline. The Cmax is the peak of the concentration-time curve. As a reminder, the bioavailability is the share of a dose that reaches the circulation, judged against a reference dose that is usually intravenous. Read a high bioavailability as much systemic uptake. One may read the AUC as the area under the concentration-time curve, a measure of exposure. A higher AUC goes with high exposure. As a reminder, the logP is a log measure of how a compound divides between an organic and an aqueous phase. Broadly, the solubility is the concentration that dissolves in the medium under given conditions. One may read the Tmax as the time at which the peak concentration occurs. With `CN(C)CCNC(=O)C1=C[C@@]2(CC1)CCN(C(=O)c1ccc(NC(=O)c3ccccc3F)cc1)c1ccccc1C2` (single isomer, unassigned), in [5], the half-life at 5 µM is 43 min. Further, the Vd in data set [6] was 6.67 L/kg. Also, the results for the Cmax in [7] and in data set [8] were 1800 nM and 1100 nM, respectively. Besides, the bioavailability in data set [9] worked out at 42%. Also, the half-life is 261 min in data set [10] and 249 min in [19]. In addition, the area under the curve (AUC) in [11] was determined as 1.68 µM·h; in [12] it was 7.04 µM·h. Also, the logP in data set [13] worked out at 2.45. In addition, the solubility in data set [14] worked out at 320 µg/mL (≈ 577 µM); in data set [15], 70 µg/mL (≈ 126 µM). Also, the 50% inhibitory concentration (IC50) amounted to 341 nM on Vasopressin V2 receptor [1]; 646 nM against Vasopressin V2 receptor [2]; 4 nM at Vasopressin V1a receptor [3]; 433 nM on Vasopressin V1a receptor [16]; 78 nM at Vasopressin V1a receptor [4]; 444 nM on Vasopressin V2 receptor [18]. In addition, the Tmax in data set [17] came out at 4.67 h.
In turn, `CN(C)CCNC(=O)C1=C[C@]2(CC1)CCN(C(=O)c1ccc(NC(=O)c3ccccc3-c3ccccc3)cc1)c1ccccc1C2` displayed a half-life at 5 µM in data set [5] of 65 min. Also, the Vd in data set [6] is 6.84 L/kg. Also, the Cmax in [7] turned out to be 2660 nM; in data set [8], 790 nM. Also, in [9], the bioavailability came to 22%. Also, the half-life is 101 min in [10] and 388 min in data set [19]. In addition, the AUC in data set [11] came out at 2.06 µM·h; in data set [12] it was 4.57 µM·h. Also, the logP in data set [13] is 3.63. Moreover, the solubility in [14] worked out at 160 µg/mL (≈ 261 µM); in data set [15], 40 µg/mL (≈ 65.3 µM). Besides, the IC50 worked out at 8 nM on Vasopressin V2 receptor [1]; 36 nM at Vasopressin V2 receptor [2]; 2 nM at Vasopressin V1a receptor [3]; 33 nM on Vasopressin V1a receptor [20]; 45 nM on Vasopressin V1a receptor [4]. In addition, in [17], the Tmax came out at 4 h.
On to `Cc1ccc(F)cc1C(=O)Nc1ccc(C(=O)N2CCC3(C=C(C(=O)NCCN4CCCCC4)CC3)Cc3ccccc32)cc1` (stereo not drawn), for which the half-inhibitory concentration (IC50) on Vasopressin V2 receptor [1] was 39 nM; at Vasopressin V2 receptor [2], 48 nM; on Vasopressin V1a receptor [3], 10 nM; on Vasopressin V1a receptor [21], 16 nM; at Vasopressin V1a receptor [22], 71 nM; on Vasopressin V1a receptor [4], 48 nM.
In the case of `O=C(O)CNC(=O)C1=CC2(CC1)CCN(C(=O)c1ccc(NC(=O)c3ccccc3-c3ccccc3)cc1)c1ccccc1C2` (stereo not drawn), the IC50 at Vasopressin V2 receptor [1] amounted to 18 nM; at Vasopressin V2 receptor [2], 350 nM; at Vasopressin V1a receptor [3], 24 nM; on Vasopressin V1a receptor [4] it was 78 nM.
For `Cc1ccc(F)cc1C(=O)Nc1ccc(C(=O)N2CCC3(C=C(C(=O)NCCN4CCCC4)CC3)Cc3ccccc32)cc1` (stereo not drawn), in that order: 39 nM, 48 nM, 19 nM and 29 nM.
`O=C(NCCN1CCOCC1)C1=CC2(CC1)CCN(C(=O)c1ccc(NC(=O)c3ccccc3F)cc1)c1ccccc1C2` (stereo not drawn): the IC50 on Vasopressin V2 receptor [1] was greater than 1000 nM; on Vasopressin V1a receptor [3], 4 nM.
Take `O=C(NCCO)C1=CC2(CC1)CCN(C(=O)c1ccc(NC(=O)c3ccccc3F)cc1)c1ccccc1C2` (stereo not drawn): the IC50 on Vasopressin V2 receptor [1] and against Vasopressin V2 receptor [2] was greater than 1000 nM each time.
As to `Cc1ccc(F)cc1C(=O)Nc1ccc(C(=O)N2CCC3(C=C(C(=O)NCCN(C)C)CC3)Cc3ccccc32)cc1` (stereo not drawn), the 50% inhibitory concentration (IC50) on Vasopressin V2 receptor [1] came to 20 nM; against Vasopressin V2 receptor [2], 105 nM; on Vasopressin V1a receptor [4], 65 nM.
Take `O=C(NCCN1CCCC1)C1=CC2(CC1)CCN(C(=O)c1ccc(NC(=O)c3ccccc3F)cc1)c1ccccc1C2` (stereo not drawn): the half-inhibitory concentration (IC50) at Vasopressin V2 receptor [1] was greater than 1000 nM; against Vasopressin V2 receptor [2], greater than 1000 nM; at Vasopressin V1a receptor [3], 8 nM; at Vasopressin V1a receptor [4], 155 nM.
For the compound `CN(C)CCCNC(=O)C1=CC2(CC1)CCN(C(=O)c1ccc(NC(=O)c3ccccc3-c3ccccc3)cc1)c1ccccc1C2` (stereo not drawn), the 50% inhibitory concentration (IC50) at Vasopressin V2 receptor [1] was 16 nM; against Vasopressin V2 receptor [2], 20 nM; on Vasopressin V1a receptor [3], 5 nM; at Vasopressin V1a receptor [4], 29 nM.
For the compound `O=C(NCCN1CCCCC1)C1=CC2(CC1)CCN(C(=O)c1ccc(NC(=O)c3ccccc3F)cc1)c1ccccc1C2` (stereo not drawn), the half-inhibitory concentration (IC50) at Vasopressin V2 receptor [1] and on Vasopressin V2 receptor [2] was greater than 1000 nM each time.
For the compound `Cc1ccc(F)cc1C(=O)Nc1ccc(C(=O)N2CCC3(C=C(C(=O)NCCCN(C)C)CC3)Cc3ccccc32)cc1` (stereo not drawn), the results for the IC50 on Vasopressin V2 receptor [2] and on Vasopressin V1a receptor [4] were 31 nM and 4 nM, respectively.

Values taken from ChEMBL document CHEMBL1146639, “Synthesis and evaluation of nonpeptide substituted spirobenzazepines as potent vasopressin antagonists” (Bioorg Med Chem Lett, 2004).
